Hits are enriched below; roughly 2.2% of the tested compounds scored in any of these assays.
PPC-1+TRAIL kill: kills PPC-1 cancer cells in the presence of TRAIL. PPC-1 cells + TRAIL, ATPLite viability luminescence. cell killing (% activity), % at 4 µM or 5 µM. hit rate 0.41% among 220,000. AID 1443;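 active = cell killing above 50% in the first pass at 4 µM, then a duplicate retest at 5 µM averaging 50% or more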;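 also: plate controls were cells with TRAIL plus DMSO for no effect and medium-only wells lacking cells for full effect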
Wee1 degr inh: inhibitors of human Wee1 degradation; P30291; HeLa Luc-Wee1K328M stability, luciferase luminescence; 100% = proteasome inhibitor MG132 effect; reporter increase, % at 5 µM; hit rate 1.2% among 220,000;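 active = activation above the mean of all tested compounds plus 3 SD, set per screening run, cut at about 8.8% in these data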;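 also: cells exposed to compound for 20 h before luminescence read; 0% = DMSO alone and 100% = MG132 at 30 µM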
FLuc act counter: firefly luciferase counter-screen for stimulation assays | ATPlite luciferase biochemical, luminescence, 10 min; 0 = ATP-free wells, 1 = DMSO control | 200,000 tested, under 10 active | activation factor at 10 µM | P08659;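 active = luciferase activation factor, scaled between plate controls, of at least 2 with compound at 10 µM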
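Material: Luciferase/luciferin reagent mix | Doses: Test compounds dosed from 2 mM stocks in 100% DMSO | Timing: 10 min incubation after luciferase reagent addition, room temperature | Measured by: Luminescence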
FLuc inhib CS: counter-screen for luciferase assay inhibitors: firefly luciferase inhibition; P08659; ATPLite firefly luciferase biochemical luminescence, 10 min; inhibition, % at 10 µM; hit rate 1.5% among 200,000;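 active = inhibition above about 50% when tested at 10 µM, limit read from the data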
C8 TRAIL sens: sensitizes caspase-8 expressing cells to TRAIL. NB7+C8 cells + TRAIL, ATPlite viability luminescence. inhibition (viability loss, TRAIL sensitization), % at 10 µM. hit rate 1% among 360,000. AID 624354;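 active = compounds causing at least 50% loss of cell viability in the single-dose screen, relative to plate controls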
PKD1 inh: inhibitors of human PKD1 kinase | PKD1 kinase fluorescence polarization assay | inhibition, % (concentration not given with the values) | hit rate 0.056% among 200,000 | AID 797; in the data active = inhibition above about 50%
Target sequence (Q15139 whole entry, looked up): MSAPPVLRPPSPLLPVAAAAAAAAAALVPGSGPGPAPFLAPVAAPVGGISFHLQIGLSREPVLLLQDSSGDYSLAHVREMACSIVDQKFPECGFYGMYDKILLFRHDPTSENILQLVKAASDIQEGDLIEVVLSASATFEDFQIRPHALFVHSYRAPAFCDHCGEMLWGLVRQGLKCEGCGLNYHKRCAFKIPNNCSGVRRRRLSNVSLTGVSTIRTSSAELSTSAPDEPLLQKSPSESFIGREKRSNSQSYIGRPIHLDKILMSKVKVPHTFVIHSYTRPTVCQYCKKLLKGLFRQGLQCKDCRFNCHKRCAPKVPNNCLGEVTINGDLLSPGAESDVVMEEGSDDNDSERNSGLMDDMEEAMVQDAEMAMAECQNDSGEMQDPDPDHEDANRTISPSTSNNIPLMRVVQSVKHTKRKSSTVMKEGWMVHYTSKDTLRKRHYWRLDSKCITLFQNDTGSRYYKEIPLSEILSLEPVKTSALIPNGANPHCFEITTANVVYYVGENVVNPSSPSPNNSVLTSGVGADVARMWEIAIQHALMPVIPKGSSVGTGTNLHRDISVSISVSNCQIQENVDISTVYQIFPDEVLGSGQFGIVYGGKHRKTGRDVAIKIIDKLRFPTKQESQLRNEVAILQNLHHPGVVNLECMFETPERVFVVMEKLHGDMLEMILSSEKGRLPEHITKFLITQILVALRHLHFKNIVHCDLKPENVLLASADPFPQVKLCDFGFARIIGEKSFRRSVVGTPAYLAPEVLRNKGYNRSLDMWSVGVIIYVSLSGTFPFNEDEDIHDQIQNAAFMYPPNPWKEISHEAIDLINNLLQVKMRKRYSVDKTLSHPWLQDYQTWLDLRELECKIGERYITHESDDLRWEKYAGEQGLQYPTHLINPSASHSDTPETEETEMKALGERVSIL
Wee1 stab conf: confirmation of human Wee1 degradation inhibitors; shares compounds with Wee1 degr inh; HeLa Luc-Wee1K328M degradation, luminescence; vehicle 0%, proteasome-blocked wells 100%; activation, % at 5 µM; hit rate 4% among 1,100; in the data active = activation above about 8.9%
PPC1 cytotox: PPC-1 cell cytotoxicity | shares compounds with PPC-1+TRAIL kill | PPC-1 viability, ATPlite luminescence, overnight | cytotoxicity, % at 5 µM | hit rate 50% among 1,200 | AID 1447;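 active = reconfirmed compounds whose average cytotoxicity reaches 50% or more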;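 also: 0% = DMSO-treated cells and 100% = wells holding medium but no cells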
* marks the source's active call; other numbers are inactive results; nt = no result given.

SMILES	PPC-1+TRAIL kill	Wee1 degr inh	FLuc act counter	FLuc inhib CS	C8 TRAIL sens	PKD1 inh	others
COC1CC(OC2CCC3(C)C(CCC4C3CCC3(C)C(C5=CC(=O)OC5)C(OC(C)=O)CC43O)C2)OC(C)C1OC1OC(COC2OC(CO)C(O)C(O)C2O)C(O)C(O)C1O (stereo not given)	48	nt	nt	nt	nt	nt	PPC1 cytotox=56*
Cc1cc(-c2ccccc2)cc(-c2ccccc2)[n+]1CCc1ccccc1	nt	nt	nt	nt	47	nt
CN1C2CCC1CC(OC(=O)c1ccc([N+](=O)[O-])cc1)C2 (stereo not given)	3	13*	1	-3	-1	-16	Wee1 stab conf=0
O=C(/C=C/c1ccccc1)c1c(O)n(CCc2ccccc2)c(=O)[nH]c1=O	5	-2	0.8	16	11	2
O=C(O)C(Cl)(Cl)Cl	nt	nt	nt	nt	13	nt
Cc1ccc(S(=O)(=O)N2CCCCC2)cc1NC(=O)CN1CC=C(c2ccccc2)CC1	5	9.2*	1	-4	6	0
C=C1C(=O)O[C@@H]2C[C@@H](C)[C@@H]3C=CC(=O)[C@@]3(C)[C@@H](O)[C@H]12	60*	nt	nt	nt	77*	nt	PPC1 cytotox=57*
CC(=O)OC[C@]12CCC(C)=C[C@H]1O[C@@H]1[C@H](O)[C@@H](OC(C)=O)[C@@]2(C)[C@]12CO2	65*	nt	nt	nt	89*	nt	PPC1 cytotox=63*
CC[n+]1c(/C=C/C=C/c2ccc(N(C)C)cc2)sc2ccccc21	48	-2	nt	nt	63*	nt
COC(=O)C(C)Oc1cc(C)cc2oc(=O)c3c(c12)CCCC3 (stereo not given)	0	2	1	1	34	-20	PPC1 cytotox=15
COC(=O)C12OCC34C(CC5C(C)=C(O)C(=O)CC5(C)C3C(O)C1O)OC(=O)C(OC(=O)/C=C(\C)C(C)C)C24 (stereo not given)	nt	nt	nt	nt	58*	nt
CN1CCCC1c1ccc(=O)[nH]c1 (stereo not given)	nt	nt	nt	nt	-5	nt
CN(C)C(=O)Oc1ccc2c(=O)c(Oc3ccccc3Br)coc2c1	nt	nt	nt	nt	-12	nt
COC(=O)C1=C(c2ccc(Cl)c(C(F)(F)F)c2)C[C@@H]2CC[C@H]1N2C(=O)NCCOc1ccccc1Cl	nt	nt	nt	nt	22	nt
CC(=O)OC1C(=O)OCC23CCC4(C)OC4C2OC2CC(OC(=O)C=CC=CC(=O)OCCC1C)C3(C)C21CO1 (stereo not given)	nt	nt	nt	nt	64*	nt
Cc1ccccc1NS(=O)(=O)c1ccc(OCC(=O)N2CCN(C)CC2)cc1	nt	nt	nt	nt	-25	nt
CN(C)C(=O)Oc1cccc(-c2cn3cc(Cl)ccc3n2)c1	40	2	0.3	75*	43	-9
CC(=O)OC(C)(C)/C=C/C(=O)C(C)(O)C1C(O)CC2(C)C3CC=C4C(CC(O)C(=O)C4(C)C)C3(C)C(=O)CC12C (stereo not given)	nt	nt	nt	nt	32	nt
COC(=O)C1=C(c2ccc(F)cc2OCc2ccccc2)C[C@@H]2CC[C@H]1N2C(=O)NCc1ccc(Br)cc1	nt	nt	nt	nt	6	nt
CCN1CCN(c2nc3ccccc3s2)CC1	16	15*	0.7	30	11	-11	Wee1 stab conf=6
CC[C@@]1(O)C(=O)OCc2c1cc1n(c2=O)Cc2cc3ccccc3nc2-1	49	-2	nt	nt	nt	nt
Cn1ccnc1P(=S)(c1nccn1C)N1CCOCC1	8	-1	1.1	-9	0	-5	PPC1 cytotox=-9
CC1OC(OC2CC(O)C3(CO)C4C(O)CC5(C)C(C6=CC(=O)OC6)CCC5(O)C4CCC3(O)C2)C(O)C(O)C1O (stereo not given)	nt	nt	nt	nt	70*	nt
COc1cc(/C=C/C(=O)c2c(O)n(CCc3ccccc3)c(=O)[nH]c2=O)ccc1O	35	2	0.4	56*	4	4
CCC1(OC(=O)CN)C(=O)OCc2c1cc1n(c2=O)Cc2cc3ccccc3nc2-1 (stereo not given)	30	-1	nt	nt	31	nt	PPC1 cytotox=28
SMILES	PPC-1+TRAIL kill	Wee1 degr inh	FLuc act counter	FLuc inhib CS	C8 TRAIL sens	PKD1 inh	others
NC(=S)c1cn(C2OC(CO)C(O)C2O)c2ncnc(N)c12 (stereo not given)	55*	0	nt	nt	67*	nt	PPC1 cytotox=55*
COc1ccc2nc(-c3ccc(CN4CCC(n5c(=O)[nH]c6ccccc65)CC4)cc3)c(-c3ccccc3)nc2c1	nt	nt	nt	nt	51*	nt
Cc1ccc(-n2c(/C=C/c3ccc4c(c3)OCO4)nc3ccccc3c2=O)cc1	19	11*	1.1	-8	nt	13	Wee1 stab conf=1
CC[N+](CC)(CC)CC	0	nt	nt	nt	1	nt
CSc1nc(N2CCN(C)CC2)c2ccccc2n1	-20	15*	1	-5	2	-6	Wee1 stab conf=3
C[C@@H]1O[C@@H](O[C@H]2C[C@@H](O)[C@]3(CO)[C@H]4[C@H](O)C[C@]5(C)[C@@H](C6COC(=O)C6)CC[C@]5(O)[C@@H]4CC[C@]3(O)C2)[C@H](O)[C@H](O)[C@H]1O (stereo not given in full)	61*	0	1	-2	39	-5	PPC1 cytotox=63*
O=c1[nH]c(=S)n(C2CC2)c(O)c1C=NCCc1ccccc1	-3	1	nt	nt	nt	nt
O=C(C(=O)N1CCOCC1)c1cn(Cc2ccc(F)cc2)c2ccccc12	11	12*	nt	nt	7	nt	Wee1 stab conf=-2
C=C(C=O)CC1CC(O)[C@]2(C)OC3CC4OC5C[C@]6(C)O[C@]7(C)CCC8OC9C[C@]%10(C)OC%11C(C)=CC(=O)OC%11CC%10OC9C[C@@H](C)C8OC7CC6O[C@]5(C)CC5OC5C4OC3CC2O1 (stereo not given in full)	80*	-1	1	-4	96*	-3	PPC1 cytotox=78*
C=CCn1c(O)c(Cc2ccc(OCC)cc2)c(=O)[nH]c1=O	nt	nt	nt	nt	0	nt
CCCCn1c(=O)c(C(=O)Nc2ccccc2C)c(O)c2ccccc21	nt	nt	nt	nt	-18	nt
CCc1ccccc1NC(=O)CNC1CCCCC1	-1	-1	1	-3	-2	2
CCOCC1(CCc2ccccc2)C(=O)NC(=S)NC1=O	nt	nt	nt	nt	-14	nt
CCCCN1C(=O)C(C2c3ccccc3C(=O)N2Cc2ccccc2)C(=O)NC1=S (stereo not given)	-12	9.9*	1	-5	9	-8
CN(C)C(=O)Oc1ccc(-c2nnco2)cc1	19	2	1.1	-5	22	-10
O=c1c2ccccc2nc(/C=C/c2ccc(O)cc2)n1-c1cccc(O)c1	13	12*	1	0	-6	-4	Wee1 stab conf=0
CCN1/C(=C\C=C\C2=[N+](CC)c3ccccc3C2(C)C)C(C)(C)c2ccccc21	55*	-2	0.7	30	77*	5	PPC1 cytotox=60*
CS(=O)(=O)c1ccc(C2=C(CNC(=O)c3nccs3)[C@H]3CC[C@@H](C2)N3CCOc2ccccc2)cc1	nt	nt	nt	nt	-3	nt
Nc1ncnc2c1ccn2[C@@H]1O[C@H](CO)[C@@H](O)[C@H]1O	nt	nt	nt	nt	88*	nt
Cc1ccc(N)cc1Cl	nt	nt	nt	nt	6	nt
Brc1ccc2c(c1)C(OC1CN3CCC1CC3)c1ccccc1CS2 (stereo not given)	82*	3	1	-1	6	-10
COc1ccccc1N1CCN(C2CCCN(C(=O)COc3ccccc3Cl)C2)CC1 (stereo not given)	nt	nt	nt	nt	-3	nt

Screening results from PubChem.
